Experimental data reported in ChEMBL document CHEMBL5380847, “Expanding the Paradigm of Structure-Based Drug Design: Molecular Dynamics Simulations Support the Development of New Pyridine-Based Protein Kinase C-Targeted Agonists” (J Med Chem, 2023).
Calls of active or inactive are those of the source. No cut-off for these calls is given here.

Assays:
Cardiac fibroblast = assay: Inhibition of PKC-mediated ERK1/2 phosphorylation in neonatal mouse Cardiac fibroblast cells incubated for 30 mins in presence of PKC inhibitor Go6983 by Alphalisa analysis; type: cell-based
How it was run: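 Neonatal mouse cardiac fibroblasts were pretreated, or not, with the PKC inhibitor Gö6983 (1 μM). Cells were then exposed for 30 min to compounds at 10 μM (PMA at 10 nM). Total and phospho-ERK1/2 in lysates were quantified by Alpha technology and normalized to DMSO control. Values are mean + SEM (N = 3), analysed by randomized block ANOVA with Dunnett's post hoc test.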

[1] = test system: Fibroblast of cardiac tissue; assay: Effect on PKCalpha expression level in neonatal mouse Cardiac fibroblast cells at 10 uM measured for 24 hrs by Western blot analysis; type: functional, cell-based
How it was run: (§1)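 Neonatal mouse cardiac fibroblasts were treated with 10 μM compound for 24 h and then lysed. Total protein was extracted, and PKCα, -δ and -ϵ levels were analysed by Western blotting. Levels were normalized to vehicle control (0.1% DMSO). Values are mean + SEM of N = 3 independent experiments.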

[2] = test system: Fibroblast of cardiac tissue; assay: Effect on PKCdelta expression level in neonatal mouse Cardiac fibroblast cells at 10 uM measured for 24 hrs by Western blot analysis; type: functional, cell-based; how it was run: as §1
[3] = test system: Fibroblast of cardiac tissue; assay: Effect on PKCepsilon expression level in neonatal mouse Cardiac fibroblast cells at 10 uM measured for 24 hrs by Western blot analysis; type: functional, cell-based; how it was run: as §1
DU-145 = assay: Anticancer activity against human DU-145 cells assessed as reduction in cell viability at 0.03 to 30 uM measured after 24 hrs by MTT assay; type: functional, cell-based; conditions: dose 0.03-30 µM
How it was run: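 DU145 human prostate cancer cells were exposed for 24 h to compounds at 0.3, 3.0 and 30 μM, with 0.03 μM added for the reference. Viability was read by MTT and expressed as percent of vehicle control (0.1% DMSO). Values are mean + SEM of N = 3–4 independent experiments.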

[4] = molecular target: Protein kinase C alpha type (Homo sapiens) (UniProt P17252); assay: Displacement of [3H]-PDBu-from full length human recombinant PKCalpha expressed in baculovirus infected Sf9 cells incubated for 10 mins by microbeta liquid scintillation counter analysis; conditions: filed as agonist, dose 1-30 µM
[5] = molecular target: Protein kinase C alpha type (Homo sapiens) (UniProt P17252); assay: Displacement of [3H]-PDBu-from full length human recombinant PKCalpha expressed in baculovirus infected Sf9 cells at 1 to 30 uM incubated for 10 mins by microbeta liquid scintillation counter analysis; conditions: dose 1-30 µM

| Compound | inhibition (Cardiac fibroblast) | Activity [1] | Activity [2] | Activity [3] | Activity (DU-145) | Activity [4] | Activity [5] |
| --- | --- | --- | --- | --- | --- | --- | --- |
| CN(Cc1cccc(C(F)(F)F)c1)C(=O)c1cc(CO)cc(C(=O)N(C)Cc2cccc(C(F)(F)F)c2)n1 | Active | inactive | inactive | inactive | inactive | Dose-Dependent Effect |  |
| O=C(OCc1cccc(C(F)(F)F)c1)c1cc(CO)cc(C(=O)OCc2cccc(C(F)(F)F)c2)n1 |  |  |  |  | inactive |  | inactive |
| CCCCCCCCNC(=O)c1cc(CO)cc(C(=O)NCCCCCCCC)n1 |  |  |  |  | inactive |  |  |
| O=C(OCc1cccc(C(F)(F)F)c1)c1cc(CO)cc(C(=O)OCc2cccc(C(F)(F)F)c2)c1 | Active | inactive | inactive | inactive |  |  |  |
| CCCCC(CC)OC(=O)c1cc(CO)cc(C(=O)OC(CC)CCCC)n1 (stereo unspecified) |  |  | inactive |  | inactive | Dose-Dependent Effect |  |
